Assay [1] relates to Spodoptera eridania. Description: Antiparasitic activity against southern army worm Spodoptera eridania. It is filed as functional. Put shortly:
(§1)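 Neonate southern armyworm (Spodoptera eridania) larvae placed on bean leaves treated with test compound.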

Assay [2] relates to Tetranychus urticae. Description: Antiparasitic activity against two-spotted spider mite Tetranychus urticae on bean plants. It is filed as functional. Put shortly: (§2)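 Two-spotted spider mite (Tetranychus urticae) infesting bean plants treated with test compound.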
Assay [3] has as its system Trichostrongylus colubriformis. The assay can be described thus: Antiparasitic activity against sheep parasite Trichostrongylus colubriformis. Particulars: in gerbil.
The nature of assay [4]: Displacement of ivermectin from avermectin receptor of Caenorhabditis elegans. The essentials:
(§3)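 Competitive binding with [22,23-3H2]ivermectin as radioligand, displaced from an avermectin receptor preparation derived from the free-living nematode Caenorhabditis elegans.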

In assay [5] the test system is Tetranychus urticae. Description: Antiparasitic activity against Tetranychus urticae. The format is functional. The essentials: as §2
The test system of assay [6] is Spodoptera eridania. The assay can be described thus: Antiparasitic activity against Southern army worm. It is filed as functional. The essentials: as §1
The test system of assay [7] is Trichostrongylus colubriformis. The assay can be described thus: Antiparasitic activity against Trichostrongylus colubriformis. The format is functional. Put shortly: (§4)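 Sheep nematode Trichostrongylus colubriformis tested in vivo in a gerbil infection model.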
Assay [8] can be described thus: Binding radioligand. The arrangement: species or system Caenorhabditis elegans. Put shortly: as §3
Assay [9] has as its system Trichostrongylus colubriformis. The assay can be described thus: Antiparasitic activity against sheep parasite Trichostrongylus colubriformis. It is filed as functional. Put shortly: as §4

With `CC[C@H](C)[C@H]1O[C@]2(CC[C@@H]1C)C[C@@H]1C[C@@H](C/C=C(\C)[C@H](F)[C@@H](C)/C=C/C=C3\CO[C@@H]4[C@H](O)C(C)=C[C@@H](C(=O)O1)[C@]34O)O2`, the ED90 with Spodoptera eridania [1] was 0.5 p.p.m; in the assay on Tetranychus urticae [2], 0.01 p.p.m; in [3], below 0.1 mg/kg. In addition, in assay [4], affinity was put at a Ki of 0.3 nM.
The matching figures for `CC[C@H](C)[C@H]1O[C@]2(CC[C@@H]1C)C[C@@H]1C[C@@H](C/C=C(\C)[C@@H](F)[C@@H](C)/C=C/C=C3\CO[C@@H]4[C@H](O)C(C)=C[C@@H](C(=O)O1)[C@]34O)O2`: above 0.5 p.p.m, 0.05 p.p.m, below 0.1 mg/kg and 0.2 nM.
With `CC[C@H](C)[C@H]1O[C@]2(CC[C@@H]1C)C[C@@H]1C[C@@H](C/C=C(C)/C=C(C)\C=C\C=C3/CO[C@@H]4[C@H](O)C(C)=C[C@@H](C(=O)O1)[C@]34O)O2`, the ED90 in the assay with Spodoptera eridania [1] is above 1 p.p.m; with Tetranychus urticae [2] it was above 6.25 p.p.m; in [3], above 2.5 mg/kg. In addition, the affinity in [4], expressed as Ki, was 0.8 nM.
For `CC[C@H](C)[C@H]1O[C@]2(CC[C@@H]1C)C[C@@H]1C[C@@H](C/C=C(\C)[C@@H](N)[C@@H](C)/C=C/C=C3\CO[C@@H]4[C@H](O)C(C)=C[C@@H](C(=O)O1)[C@]34O)O2`, the values for the ED90 (with Spodoptera eridania [1]; with Tetranychus urticae [2]; in assay [3]) were above 1 p.p.m, above 0.1 p.p.m and 0.5 mg/kg, respectively. Besides, the Ki in assay [4] was above 100 nM.
Turning to `CC[C@H](C)[C@H]1O[C@]2(CC[C@@H]1C)C[C@@H]1C[C@@H](C/C=C(\C)C(=O)[C@@H](C)/C=C/C=C3\CO[C@@H]4[C@H](O)C(C)=C[C@@H](C(=O)O1)[C@]34O)O2`, the ED90 with Tetranychus urticae [5] was 6.25 p.p.m; in the assay on Spodoptera eridania [6], above 0.5 p.p.m; in assay [7], 0.5 mg/kg. For the same compound, the Ki in assay [4] was 0.6 nM.
For `CC[C@H](C)[C@H]1O[C@]2(CC[C@@H]1C)C[C@@H]1C[C@@H](C/C=C(C)/C(=N\OC)[C@@H](C)/C=C/C=C3\CO[C@@H]4[C@H](O)C(C)=C[C@@H](C(=O)O1)[C@]34O)O2`, in assay [8], affinity was put at a Ki of 0.3 nM. Also, the ED90 was 0.5 p.p.m in the assay with Spodoptera eridania [1], 0.05 p.p.m with Tetranychus urticae [2] and below 0.1 mg/kg in assay [3].
With `CC[C@H](C)[C@H]1O[C@]2(CC[C@@H]1C)C[C@@H]1C[C@@H](C/C=C(\C)[C@H](Cl)[C@@H](C)/C=C/C=C3\CO[C@@H]4[C@H](O)C(C)=C[C@@H](C(=O)O1)[C@]34O)O2`, the ED90 in the assay with Tetranychus urticae [5] came out at 0.25 p.p.m; in the assay on Spodoptera eridania [6] it was 0.5 p.p.m; in assay [7], 0.1 mg/kg. Affinity in assay [4] was put at a Ki of 1 nM.
As for `CC[C@H](C)[C@H]1O[C@]2(CC[C@@H]1C)C[C@@H]1C[C@@H](C/C=C(\C)[C@@H](OC)[C@@H](C)/C=C/C=C3\CO[C@@H]4[C@H](O)C(C)=C[C@@H](C(=O)O1)[C@]34O)O2`, the ED90 in the assay with Tetranychus urticae [2] was found to be 1 p.p.m; in [3], 0.5 mg/kg. Further, in assay [4], the Ki was 0.6 nM.
Turning to `CC[C@H](C)[C@H]1O[C@]2(CC[C@@H]1C)C[C@@H]1C[C@@H](C/C=C(\C)C[C@@H](C)/C=C/C=C3\CO[C@@H]4[C@H](O)C(C)=C[C@@H](C(=O)O1)[C@]34O)O2`, the ED90 turned out to be 0.5 p.p.m in the assay on Spodoptera eridania [1], 0.05 p.p.m in the assay on Tetranychus urticae [2] and 0.06 mg/kg in assay [3]. The affinity in assay [4] corresponds to a Ki of 0.9 nM.
As to `CC[C@H](C)[C@H]1O[C@]2(CC[C@@H]1C)C[C@@H]1C[C@@H](C/C=C(\C)[C@@H](Cl)[C@@H](C)/C=C/C=C3\CO[C@@H]4[C@H](O)C(C)=C[C@@H](C(=O)O1)[C@]34O)O2`, the ED90 in the assay with Tetranychus urticae [5] is above 0.1 p.p.m; with Spodoptera eridania [6], below 1 p.p.m; in assay [7], below 0.1 mg/kg.
With IVERMECTIN [listing 1 of 2 here], the Ki in assay [8] worked out at 0.3 nM.
Compound `CC[C@H](C)[C@H]1O[C@]2(C=C[C@@H]1C)C[C@@H]1C[C@@H](C/C=C(\C)[C@@H](O[C@H]3C[C@H](OC)[C@@H](O[C@H]4C[C@H](OC)[C@@H](O)[C@H](C)O4)[C@H](C)O3)[C@@H](C)/C=C/C=C3\CO[C@@H]4[C@H](O)C(C)=C[C@@H](C(=O)O1)[C@]34O)O2` [ABAMECTIN COMPONENT B1A] displayed a Ki in assay [8] of 0.1 nM. Besides, the figures for the ED90 (in the assay on Spodoptera eridania [1]; with Tetranychus urticae [2]; in assay [3]) were 8 p.p.m, 0.05 p.p.m and 0.03 mg/kg, respectively.
With `CC[C@H](C)[C@H]1O[C@]2(CC[C@@H]1C)C[C@@H]1C[C@@H](CC(N3CCOCC3)/C(C)=C\[C@@H](C)/C=C/C=C3\CO[C@@H]4[C@H](O)C(C)=C[C@@H](C(=O)O1)[C@]34O)O2` (some centres not stated), the values for the ED90 (in the assay with Tetranychus urticae [2]; in [3]) were 6.25 p.p.m and above 2.5 mg/kg, respectively. Moreover, in assay [4], the Ki is above 100 nM.
In the case of `CC[C@H](C)[C@H]1O[C@]2(CC[C@@H]1C)C[C@@H]1C[C@@H](C/C=C(\C)[C@H](O)[C@@H](C)/C=C/C=C3\CO[C@@H]4[C@H](O)C(C)=C[C@@H](C(=O)O1)[C@]34O)O2`, the ED90 in the assay on Spodoptera eridania [1] was above 8 p.p.m; with Tetranychus urticae [2] it was 0.05 p.p.m; in [3] it was below 0.5 mg/kg. The compound further came in with a Ki in assay [4] of 2 nM.
Turning to `CC[C@H](C)[C@H]1O[C@]2(CC[C@@H]1C)C[C@@H]1C[C@@H](C/C=C(\C)[C@@H](O)[C@@H](C)/C=C/C=C3\CO[C@@H]4[C@H](O)C(C)=C[C@@H](C(=O)O1)[C@]34O)O2` [IVM AGLYCONE], the ED90 is above 6.25 p.p.m in the assay on Spodoptera eridania [1] and 0.5 p.p.m in the assay on Tetranychus urticae [2]. In [4], this compound gave a Ki of 6.4 nM.
For IVERMECTIN [listing 2 of 2 here], the ED90 was 8 p.p.m with Spodoptera eridania [1], 0.05 p.p.m in the assay with Tetranychus urticae [2] and 0.05 mg/kg in [9].
With `CC[C@H](C)[C@H]1O[C@]2(CC[C@@H]1C)C[C@@H]1C[C@@H](CC(O)/C(C)=C\[C@@H](C)/C=C/C=C3\CO[C@@H]4[C@H](O)C(C)=C[C@@H](C(=O)O1)[C@]34O)O2` (some centres not stated), the Ki in assay [8] was above 100 nM. The compound also gave an ED90 with Tetranychus urticae [2] above 6.25 p.p.m.
Take `CC[C@H](C)[C@H]1O[C@]2(CC[C@@H]1C)C[C@@H]1C[C@@H](C/C=C(\C)[C@@H](OCOCCOC)[C@@H](C)/C=C/C=C3\CO[C@@H]4[C@H](O)C(C)=C[C@@H](C(=O)O1)[C@]34O)O2`: the ED90 in the assay with Tetranychus urticae [5] is 0.05 p.p.m; in the assay with Spodoptera eridania [6] it was below 1 p.p.m; in assay [7] it was above 0.1 mg/kg. In addition, in assay [4], the affinity, expressed as Ki, was 2.7 nM.
`CC[C@H](C)[C@H]1O[C@]2(CC[C@@H]1C)C[C@@H]1C[C@@H](CC(N(C)C(C)=O)/C(C)=C\[C@@H](C)/C=C/C=C3\CO[C@@H]4[C@H](O)C(C)=C[C@@H](C(=O)O1)[C@]34O)O2` (some centres not stated) registered a Ki in assay [8] above 100 nM. Besides, the ED90 in the assay with Tetranychus urticae [2] is above 6.25 p.p.m; in assay [3], above 2.5 mg/kg.
`CC[C@H](C)[C@H]1O[C@]2(CC[C@@H]1C)C[C@@H]1C[C@@H](C/C=C(\C)[C@H](I)[C@@H](C)/C=C/C=C3\CO[C@@H]4[C@H](O)C(C)=C[C@@H](C(=O)O1)[C@]34O)O2`: the ED90 in the assay with Tetranychus urticae [5] worked out at 1.25 p.p.m; in [7], 0.5 mg/kg. Besides, the Ki in assay [4] was 2.4 nM.
As for `CC[C@H](C)[C@H]1O[C@]2(CC[C@@H]1C)C[C@@H]1C[C@@H](C/C=C(\C)[C@H](OCOCCOC)[C@@H](C)/C=C/C=C3\CO[C@@H]4[C@H](O)C(C)=C[C@@H](C(=O)O1)[C@]34O)O2`, the ED90 in the assay on Tetranychus urticae [5] is 0.01 p.p.m; in the assay on Spodoptera eridania [6], above 0.25 p.p.m; in assay [7] it was below 0.1 mg/kg. The inhibition constant Ki in assay [4] stood at 2.9 nM.

The Ki is a measure of affinity in units of concentration, obtained from inhibition or displacement.

(Values after ChEMBL document CHEMBL1124629, “Syntheses and biological activities of 13-substituted avermectin aglycons” (J Med Chem, 1989).)
